Each structure is given as a SMILES string. pIC50: −log10 of the molar value. Active and inactive are the calls of the source. The rule behind the calls is not given here.

Here are results for 50 compounds from ChEMBL document CHEMBL4028911, “Discovery of a Small-Molecule Bromodomain-Containing Protein 4 (BRD4) Inhibitor That Induces AMP-Activated Protein Kinase-Modulated Autophagy-Associated Cell Death in Breast Cancer” (J Med Chem, 2017).

The target in assay [1] is Bromodomain-containing protein 4 (Homo sapiens, UniProt O60885). Put plainly: Inhibition of His/thioredoxin-tagged human recombinant BRD4 bromodomain-1 (43 to 166 residues) expressed in Escherichia coli BL21 Star (DE3) pre-incubated for 30 mins followed by biotinylated histone peptide H4 addition measured after 30 mins by AlphaScreen assay.
Assay [2] concerns MCF7. The assay is described as follows: Antiproliferative activity against human MCF7 cells after 24 hrs by MTT assay. The class given is functional, cell-based. Particulars: MCF7, 24 h.
In assay [3] the test system is MDA-MB-231. The assay is described as follows: Antiproliferative activity against human MDA-MB-231 cells after 24 hrs by MTT assay. The class given is functional, cell-based. As to conditions: MDA-MB-231, 24 h.
Assay [4] concerns MCF7. The assay is described as follows: Induction of autophagy in GFP/mRFP treated human MCF7 cells assessed as induction of LC3 puncta at 150 uM by fluorescence microscopic analysis. The class given is functional, cell-based. In outline:
(§1)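 MCF-7 or MDA-MB-231 cells transfected with GFP/mRFP-LC3 plasmid, then treated with 150 µM for indicated times. GFP-LC3 puncta observed by fluorescence microscopy.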

For assay [5], the system named is MDA-MB-231. Put plainly: Induction of autophagy in GFP/mRFP treated human MDA-MB-231 cells assessed as induction of LC3 puncta at 150 uM by fluorescence microscopic analysis. It counts as functional, cell-based. In outline:
as §1

The subject of assay [6] is MCF7. The assay is described as follows: Induction of autophagy in human MCF7 cells assessed as downregulation of p62/SQSTM1 expression at […] by Western blot analysis. The class given is functional, cell-based.
Assay [7] concerns MDA-MB-231. Put plainly: Induction of autophagy in human MDA-MB-231 cells assessed as downregulation of p62/SQSTM1 expression at […] by Western blot analysis. The class given is functional, cell-based.

For `CC1CCc2c(sc3nc(-c4cccc(Br)c4)[nH]c(=O)c23)C1` (configuration not stated), the pIC50 in assay [1] is 5.99; with MCF7 [2] it was 5.57; with MDA-MB-231 [3] it was 4.79.
Taken in the same sequence, the figures for `Cc1cc(-c2nc3sc4c(c3c(=O)[nH]2)CCCCC4)cc(C)c1O` were 6.31, 5.55 and 5.08.
Taken in the same sequence, the figures for `Cc1cc(-c2nc3sc4c(c3c(=O)[nH]2)CCN(Cc2ccccc2)C4)cc(C)c1O` were less than 5.00, less than 4.52 and less than 4.52.
Taken in the same sequence, the figures for `O=c1[nH]c(-c2cccc(O)c2)nc2sc3c(c12)CCCCC3` were 5.40, 4.88 and 4.76.
For `COc1cccc(-c2nc3sc4c(c3c(=O)[nH]2)CCN(Cc2ccccc2)C4)c1`, the pIC50 is less than 5.00 in assay [1], less than 4.52 in the assay with MCF7 [2] and less than 4.52 with MDA-MB-231 [3].
Take `Oc1nc(-c2ccccc2)nc2sc3c(c12)CCCC3`: the pIC50 is less than 5.00 in assay [1], less than 4.52 with MCF7 [2] and less than 4.52 in the assay with MDA-MB-231 [3].
On to `COc1cc(OC)c2c(=O)[nH]c(-c3cc(C)c(OCCO)c(C)c3)nc2c1` [APABETALONE], for which the pIC50 in the assay on MCF7 [2] was 3.85; in the assay with MDA-MB-231 [3], 3.81. For the same compound, the outcome in the assay with MCF7 [4], in the assay on MDA-MB-231 [5], in the assay on MCF7 [6] and in the assay with MDA-MB-231 [7] was Active.
Take `CN1CCc2c(sc3nc(-c4cccc(O)c4)[nH]c(=O)c23)C1`: the pIC50 in assay [1] is less than 5.00; in the assay with MCF7 [2], less than 4.52; in the assay on MDA-MB-231 [3], less than 4.52.
Take `O=c1[nH]c(Cc2ccccc2)nc2sc3c(c12)CCCCC3`: the pIC50 is 6.09 in assay [1], 5.35 in the assay on MCF7 [2] and 5.24 with MDA-MB-231 [3].
Taken in the same sequence, the figures for `CCCc1cc2c(=O)[nH]c(-c3cccc(Br)c3)nc2s1` were less than 5.00, less than 4.52 and less than 4.52.
For `O=c1[nH]c(-c2ccc(F)cc2F)nc2sc3c(c12)CCCC3` the same measures were less than 5.00, less than 4.52 and less than 4.52.
Taken in the same sequence, the figures for `CN1CCc2c(sc3nc(Cc4ccc(-c5ccccc5)cc4)[nH]c(=O)c23)C1` were less than 5.00, less than 4.52 and less than 4.52.
On to `Cc1cc(-c2nc3sc4c(c3c(=O)[nH]2)CCC4)cc(C)c1O`, for which the figures for the negative logarithm of the IC50 (pIC50) (in assay [1]; in the assay on MCF7 [2]; in the assay with MDA-MB-231 [3]) were 5.20, 4.73 and 4.64, respectively.
For `CCCc1cc2c(=O)[nH]c(-c3ccc(O)cc3)nc2s1` the same measures were 5.07, less than 4.52 and 4.55.
For `CC1CCc2c(sc3nc(-c4ccc(C(F)(F)F)cc4)[nH]c(=O)c23)C1` (configuration not stated) the same measures were less than 5.00, less than 4.52 and less than 4.52.
`O=c1[nH]c(-c2ccc(C(F)(F)F)cc2)nc2sc3c(c12)CCCCC3`: the pIC50 in assay [1] was less than 5.00; with MCF7 [2], less than 4.52; in the assay with MDA-MB-231 [3], less than 4.52.
For the compound `CN1CCc2c(sc3nc(-c4ccc(O)cc4)[nH]c(=O)c23)C1`, the pIC50 in assay [1] is 6.14; in the assay on MCF7 [2], 5.26; in the assay with MDA-MB-231 [3] it was 5.08.
Taken in the same sequence, the figures for `O=c1[nH]c(-c2ccc(O)cc2)nc2sc3c(c12)CCCCC3` were 6.25, 5.81 and 5.48.
Taken in the same sequence, the figures for `COc1cccc(-c2nc3sc4c(c3c(=O)[nH]2)CCCC4)c1` were less than 5.00, less than 4.52 and less than 4.52.
Turning to `CN1CCc2c(sc3nc(-c4ccc(C(F)(F)F)cc4)[nH]c(=O)c23)C1`, the negative logarithm of the IC50 (pIC50) in assay [1] is less than 5.00; in the assay on MCF7 [2], less than 4.52; with MDA-MB-231 [3] it was 4.65.
For `O=c1[nH]c(-c2ccc(O)cc2)nc2sc3c(c12)CCCC3` the same measures were 5.14, 4.64 and less than 4.52.
Taken in the same sequence, the figures for `Cc1cc(-c2nc3sc4c(c3c(=O)[nH]2)CCCC4)cc(C)c1O` were 5.16, 4.60 and 4.56.
For `O=c1[nH]c(-c2ccccc2)nc2sc3c(c12)CCC3` the same measures were less than 5.00, less than 4.52 and less than 4.52.
As for `CCCc1cc2c(=O)[nH]c(-c3cccc(OC)c3)nc2s1`, the pIC50 in assay [1] was less than 5.00; in the assay with MCF7 [2], less than 4.52; with MDA-MB-231 [3], less than 4.52.
As to `O=c1[nH]c(-c2ccc(O)cc2)nc2sc3c(c12)CCN(Cc1ccccc1)C3`, the pIC50 in assay [1] is 5.20; in the assay on MCF7 [2], 4.77; with MDA-MB-231 [3], less than 4.52.
Take `CC1CCc2c(sc3nc(-c4cccc(O)c4)[nH]c(=O)c23)C1` (configuration not stated): the pIC50 was less than 5.00 in assay [1], less than 4.52 in the assay with MCF7 [2] and less than 4.52 with MDA-MB-231 [3].
With `CC1CCc2c(sc3nc(Cc4ccccc4)[nH]c(=O)c23)C1` (configuration not stated), the pIC50 in assay [1] is less than 5.00; with MCF7 [2], less than 4.52; in the assay with MDA-MB-231 [3], less than 4.52.
`COc1ccccc1-c1nc2sc3c(c2c(=O)[nH]1)CCC3`: the negative-log IC50 (pIC50) in assay [1] is 6.11; in the assay on MCF7 [2] it was 5.65; with MDA-MB-231 [3] it was 5.27.
For `CC1CCc2c(sc3nc(-c4ccccc4)[nH]c(=O)c23)C1` (configuration not stated) the same measures were less than 5.00, less than 4.52 and less than 4.52.
Taken in the same sequence, the figures for `O=c1[nH]c(-c2cccc(Br)c2)nc2sc3c(c12)CCCCC3` were 5.24, 4.73 and less than 4.52.
Taken in the same sequence, the figures for `COc1cccc(-c2nc(=O)c3c4c(sc3[nH]2)CC(C)CC4)c1` (configuration not stated) were less than 5.00, less than 4.52 and less than 4.52.
On to `O=c1[nH]c(-c2ccc(Br)cc2)nc2sc3c(c12)CCCCC3`, for which the pIC50 in assay [1] is less than 5.00; in the assay with MCF7 [2] it was less than 4.52; in the assay with MDA-MB-231 [3], less than 4.52.
For `CC1CCc2c(sc3nc(-c4ccc(O)cc4)[nH]c(=O)c23)C1` (configuration not stated), the pIC50 in assay [1] is 5.37; in the assay with MCF7 [2], 4.91; in the assay with MDA-MB-231 [3] it was 4.64.
As to `CC1CCc2c(sc3nc(Cc4ccc(-c5ccccc5)cc4)[nH]c(=O)c23)C1` (configuration not stated), the pIC50 in assay [1] is less than 5.00; in the assay on MCF7 [2], less than 4.52; in the assay on MDA-MB-231 [3], less than 4.52.
In the case of `Cc1sc2c(c1C)C(c1ccc(Cl)cc1)=N[C@@H](CC(=O)OC(C)(C)C)c1nnc(C)n1-2`, the pIC50 in the assay with MCF7 [2] is 4.54; with MDA-MB-231 [3] it was 4.48.
For the compound `O=c1[nH]c(Cc2ccc(-c3ccccc3)cc2)nc2sc3c(c12)CCCCC3`, the pIC50 in assay [1] is less than 5.00; with MCF7 [2], less than 4.52; in the assay on MDA-MB-231 [3], less than 4.52.
As for `O=c1[nH]c(-c2ccc(Br)cc2)nc2sc3c(c12)CCCC3`, the figures for the pIC50 (in assay [1]; with MCF7 [2]; with MDA-MB-231 [3]) were less than 5.00, less than 4.52 and less than 4.52, respectively.
For the compound `CCCc1cc2c(=O)[nH]c(Cc3ccc(-c4ccccc4)cc3)nc2s1`, the negative-log IC50 (pIC50) was less than 5.00 in assay [1], less than 4.52 in the assay with MCF7 [2] and less than 4.52 in the assay with MDA-MB-231 [3].
As to `CN1CCc2c(sc3nc(-c4cccc(Br)c4)[nH]c(=O)c23)C1`, the negative-log IC50 (pIC50) in assay [1] is 5.98; in the assay on MCF7 [2] it was 5.66; in the assay with MDA-MB-231 [3] it was 5.08.
Regarding `O=c1[nH]c(-c2ccc(C(F)(F)F)cc2)nc2sc3c(c12)CCC3`, the negative-log IC50 (pIC50) in assay [1] is 5.82; in the assay with MCF7 [2], 5.08; in the assay with MDA-MB-231 [3], 4.83.
As to `O=c1[nH]c(-c2ccccc2)nc2sc3c(c12)CCN(Cc1ccccc1)C3`, the pIC50 is less than 5.00 in assay [1], less than 4.52 in the assay on MCF7 [2] and less than 4.52 with MDA-MB-231 [3].
Take `O=c1[nH]c(-c2ccc(C(F)(F)F)cc2)nc2sc3c(c12)CCN(Cc1ccccc1)C3`: the negative logarithm of the IC50 (pIC50) in assay [1] is less than 5.00; in the assay with MCF7 [2], less than 4.52; in the assay on MDA-MB-231 [3] it was less than 4.52.
With `CC1CCc2c(sc3nc(-c4ccc(Br)cc4)[nH]c(=O)c23)C1` (configuration not stated), the pIC50 in assay [1] was less than 5.00; in the assay with MCF7 [2], less than 4.52; in the assay with MDA-MB-231 [3], less than 4.52.
Consider `O=c1[nH]c(Cc2ccccc2)nc2sc3c(c12)CCC3`, for which the pIC50 in assay [1] was less than 5.00; with MCF7 [2] it was less than 4.52; in the assay on MDA-MB-231 [3], less than 4.52.
For the compound `CC1CCc2c(sc3nc(-c4cc(F)c(F)c(F)c4)[nH]c(=O)c23)C1` (configuration not stated), the negative logarithm of the IC50 (pIC50) was less than 5.00 in assay [1], less than 4.52 with MCF7 [2] and less than 4.52 in the assay on MDA-MB-231 [3].
As for `O=c1[nH]c(-c2ccc(C(F)(F)F)cc2)nc2sc3c(c12)CCCC3`, the negative logarithm of the IC50 (pIC50) was less than 5.00 in assay [1], 4.55 with MCF7 [2] and less than 4.52 with MDA-MB-231 [3].
In the case of `O=c1[nH]c(-c2cccc(Br)c2)nc2sc3c(c12)CCC3`, the pIC50 was less than 5.00 in assay [1], less than 4.52 in the assay with MCF7 [2] and less than 4.52 in the assay with MDA-MB-231 [3].
Turning to `O=c1[nH]c(-c2ccc(Br)cc2)nc2sc3c(c12)CCC3`, the negative logarithm of the IC50 (pIC50) in assay [1] is 5.05; in the assay on MCF7 [2], 4.67; with MDA-MB-231 [3], less than 4.52.
Taken in the same sequence, the figures for `COc1ccccc1-c1nc2sc3c(c2c(=O)[nH]1)CCN(C)C3` were 5.61, 5.25 and 5.09.
Taken in the same sequence, the figures for `Cc1cc(-c2nc3sc4c(c3c(=O)[nH]2)CCC(C)C4)cc(C)c1O` (configuration not stated) were 5.49, 5.25 and 5.03.
